Results reported in ChEMBL document CHEMBL4819066, “Repurposing primaquine as a polyamine conjugate to become an antibiotic adjuvant” (Bioorg Med Chem, 2021).

What was measured:
Acinetobacter baumannii = assay: Antibacterial activity against Acinetobacter baumannii ATCC 19606 assessed as reduction in microbial growth after 18 hrs by resazurin dye based assay; format: functional; conditions: ATCC 19606 = CIP 70.34 = JCM 6841
Method in brief: (§1)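 Bacteria grown overnight at 37 °C in LB, NB or MHB, diluted 40-fold into MHB and grown 1.5-2 h to mid-log phase. Inoculum 5 × 10^5 CFU/mL (final), 2-fold serial dilutions, final range 0.008-32 µg/mL, in duplicate. […] Colistin as positive control, Z'-factor >0.4 for plate QC.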

Cryptococcus neoformans = assay: Antifungal activity against Cryptococcus neoformans ATCC 208821 assessed as reduction in microbial growth after 36 hrs by resazurin dye based assay; format: functional
Method in brief: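 Yeast grown 3 days on YPD agar at 30 °C and diluted in YNB broth to 2.5 × 10^3 CFU/mL. Compounds at 0.008-32 µg/mL final, 2-fold dilutions, in duplicate. After 36 h at 35 °C without shaking, resazurin added at 0.006% final for a further 3 h; MIC read as absorbance at OD570-600. Fluconazole as positive control.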

Staphylococcus aureus = assay: Antibacterial activity against methicillin-resistant Staphylococcus aureus ATCC 43300 assessed as reduction in microbial growth after 18 hrs by resazurin dye based assay; format: functional
Method in brief: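 Overnight culture at 37 °C, diluted 40-fold in MHB and grown 1.5-2 h to mid-log. Inoculum 5 × 10^5 CFU/mL. Two-fold serial dilutions, final 0.008-32 µg/mL, in duplicate. […] Vancomycin served as the Gram-positive standard.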

Pseudomonas aeruginosa [1] = assay: Potentiation of doxycycline-induced antibacterial activity against Pseudomonas aeruginosa ATCC 27853 assessed as complete reduction in visible microbial growth after 18 hrs in presence of 4.5 uM doxycycline by two fold serial dilution method; format: functional
Method in brief: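 Adjuvant test by broth dilution: inoculum 5 × 10^5 CFU in 200 µL MHB. Two-fold serial dilutions of each derivative were given with doxycycline fixed at 2 µg/mL. After 18 h at 37 °C, the value recorded was the lowest adjuvant concentration giving complete absence of visible growth. Three independent repeats.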

Klebsiella pneumoniae = assay: Antibacterial activity against Klebsiella pneumoniae ATCC 700603 assessed as reduction in microbial growth after 18 hrs by resazurin dye based assay; format: functional; method in brief: as §1
Pseudomonas aeruginosa [2] = assay: Antibacterial activity against Pseudomonas aeruginosa ATCC 27853 assessed as reduction in microbial growth after 18 hrs by resazurin dye based assay; format: functional; method in brief: as §1
Candida albicans = assay: Antifungal activity against Candida albicans ATCC 90028 assessed as reduction in microbial growth after 36 hrs by absorbance at OD530; conditions: ATCC 90028, 36 h
Escherichia coli = assay: Antibacterial activity against Escherichia coli ATCC 25922 assessed as reduction in microbial growth after 18 hrs by resazurin dye based assay; format: functional; method in brief: as §1

Compound | MIC (Acinetobacter baumannii) [µM] | MIC (Cryptococcus neoformans) [µM] | MIC (Staphylococcus aureus) [µM] | MIC (Pseudomonas aeruginosa [1]) [µM] | MIC (Klebsiella pneumoniae) [µM] | MIC (Pseudomonas aeruginosa [2]) [µM] | MIC (Candida albicans) [µM] | MIC (Escherichia coli) [µM]
O=C(CCC(=O)Nc1cccc2cccnc12)NCCCNCCCCCCCCNCCCNC(=O)CCC(=O)Nc1cccc2cccnc12 | > 34.1 | > 34.1 | > 34.1 | 200 | > 34.1 | > 34.1 | > 34.1 | > 34.1
O=C(CCC(=O)Nc1ccc2ccccc2n1)NCCCNCCCCNCCCNC(=O)CCC(=O)Nc1ccc2ccccc2n1 | > 36.2 | > 36.2 | > 36.2 | 566 | > 36.2 | > 36.2 | > 36.2 | > 36.2
O=C(CCC(=O)Nc1ccc2ncccc2c1)NCCCNCCCCNCCCNC(=O)CCC(=O)Nc1ccc2ncccc2c1 | > 36.2 | > 36.2 | > 36.2 | 566 | > 36.2 | > 36.2 | > 36.2 | > 36.2
O=C(CCC(=O)Nc1cccc2cccnc12)NCCCNCCCCCCCNCCCNC(=O)CCC(=O)Nc1cccc2cccnc12 | > 34.6 | > 34.6 | > 34.6 | 200 | > 34.6 | > 34.6 | > 34.6 | > 34.6
COLISTIN | 0.2 | – | – | – | 0.2 | 0.2 | – | 0.1
CN[C@H](CC(C)C)C(=O)N[C@H]1C(=O)N[C@@H](CC(N)=O)C(=O)N[C@H]2C(=O)N[C@H]3C(=O)N[C@H](C(=O)N[C@H](C(=O)O)c4cc(O)cc(O)c4-c4cc3ccc4O)[C@H](O)c3ccc(c(Cl)c3)Oc3cc2cc(c3O[C@@H]2O[C@H](CO)[C@@H](O)[C@H](O)[C@H]2O[C@H]2C[C@](C)(N)[C@H](O)[C@H](C)O2)Oc2ccc(cc2Cl)[C@H]1O [VANCOMYCIN] | – | – | 0.7 | – | – | – | – | –
C[C@H]1c2cccc(O)c2C(=O)C2=C(O)[C@]3(O)C(=O)C(C(N)=O)=C(O)[C@@H](N(C)C)[C@@H]3[C@@H](O)[C@@H]21 [DOXYCYCLINE] | – | – | – | – | – | > 45 | – | –
COc1cc(NC(=O)CCC(=O)NCCCNCCCCNCCCNC(=O)CCC(=O)Nc2cc(OC)cc3cccnc23)c2ncccc2c1 | > 33.9 | > 33.9 | > 33.9 | 200 | > 33.9 | > 33.9 | > 33.9 | > 33.9
O=C(CCC(=O)Nc1ccc2ccccc2n1)NCCCNCCCCCCCCCCNCCCNC(=O)CCC(=O)Nc1ccc2ccccc2n1 | > 33.1 | > 33.1 | > 33.1 | 517 | > 33.1 | > 33.1 | > 33.1 | > 33.1
OC(Cn1cncn1)(Cn1cncn1)c1ccc(F)cc1F [FLUCONAZOLE] | – | 26 | – | – | – | – | 0.4 | –
COc1cc(NC(=O)CCC(=O)NCCCNCCCCCCNCCCNC(=O)CCC(=O)Nc2cc(OC)cc3cccnc23)c2ncccc2c1 | > 33 | > 33 | > 33 | 300 | > 33 | > 33 | > 33 | > 33
O=C(CCC(=O)Nc1cccc2cccnc12)NCCCNCCCCCCNCCCNC(=O)CCC(=O)Nc1cccc2cccnc12 | > 35.1 | > 35.1 | 17.6 | 100 | > 35.1 | > 35.1 | > 35.1 | > 35.1
COc1cc(NC(=O)CCC(=O)NCCCNCCCCCCCNCCCNC(=O)CCC(=O)Nc2cc(OC)cc3cccnc23)c2ncccc2c1 | > 32.5 | > 32.5 | > 32.5 | 300 | > 32.5 | > 32.5 | > 32.5 | > 32.5
COc1cc(NC(=O)CCC(=O)NCCCNCCCCCCCCCCNCCCNC(=O)CCC(=O)Nc2cc(OC)cc3cccnc23)c2ncccc2c1 | > 31.2 | > 31.2 | 3.9 | 300 | > 31.2 | > 31.2 | > 31.2 | > 31.2
O=C(CCC(=O)NCc1cccnc1)NCCCNCCCCNCCCNC(=O)CCC(=O)NCc1cccnc1 | > 39.5 | > 39.5 | > 39.5 | 617 | > 39.5 | > 39.5 | > 39.5 | > 39.5
COc1cc(NC(=O)CCC(=O)NCCCNCCCCCCCCNCCCNC(=O)CCC(=O)Nc2cc(OC)cc3cccnc23)c2ncccc2c1 | > 32 | > 32 | > 32 | 300 | > 32 | > 32 | > 32 | > 32
O=C(CCC(=O)Nc1ccc2ncccc2c1)NCCCNCCCCCCCCCCNCCCNC(=O)CCC(=O)Nc1ccc2ncccc2c1 | > 33.1 | > 33.1 | > 33.1 | 517 | > 33.1 | > 33.1 | > 33.1 | > 33.1
O=C(CCC(=O)Nc1cccc2ncccc12)NCCCNCCCCNCCCNC(=O)CCC(=O)Nc1cccc2ncccc12 | > 36.2 | > 36.2 | > 36.2 | 300 | > 36.2 | > 36.2 | > 36.2 | > 36.2
O=C(CCC(=O)NCc1ccccn1)NCCCNCCCCNCCCNC(=O)CCC(=O)NCc1ccccn1 | > 39.5 | > 39.5 | > 39.5 | 617 | > 39.5 | > 39.5 | > 39.5 | > 39.5
O=C(CCC(=O)NCc1cccnc1)NCCCNCCCCCCCCCCNCCCNC(=O)CCC(=O)NCc1cccnc1 | > 35.8 | > 35.8 | > 35.8 | 559 | > 35.8 | > 35.8 | > 35.8 | > 35.8
O=C(CCC(=O)NCc1ccccn1)NCCCNCCCCCCCCCCNCCCNC(=O)CCC(=O)NCc1ccccn1 | > 35.8 | > 35.8 | > 35.8 | 559 | > 35.8 | > 35.8 | > 35.8 | > 35.8
O=C(CCC(=O)Nc1cccc2cccnc12)NCCCNCCCCNCCCNC(=O)CCC(=O)Nc1cccc2cccnc12 | > 36.2 | > 36.2 | > 36.2 | 566 | > 36.2 | > 36.2 | > 36.2 | > 36.2
O=C(CCC(=O)Nc1cccc2ncccc12)NCCCNCCCCCCCCCCNCCCNC(=O)CCC(=O)Nc1cccc2ncccc12 | > 33.1 | > 33.1 | > 33.1 | 517 | > 33.1 | > 33.1 | > 33.1 | > 33.1
